target: Serotonin 3 (5-HT3) receptor (Rattus norvegicus) (UniProt P35563+Q9JJ16); assay: Inhibition of 5-HT evoked reflex bradycardia in rat.; assay type: functional, organism-based
Summary of the method: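 Anesthetized rats (260–290 g; urethane 1.25 g/kg ip) with blood pressure and heart rate recorded. A submaximal 5-HT dose (6 μg/kg iv) was given repeatedly and heart-rate changes were quantified. Test agents were given iv before 5-HT. ID50 is the dose cutting the 5-HT-evoked response to 50% of control.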

| Structure (SMILES) | ID50 |
| --- | --- |
| CCc1nc(C(=O)NC2CC3CCCC(C2)N3C)c2ccccn12 (stereo not drawn) | 0.5 µg/kg |
| CN1C2CCC1CC(OC(=O)c1nn(C)c3ccccc13)C2 (stereo not drawn) | 1.4 µg/kg |
| CCc1cc(C(=O)NC2CC3CCC(C2)N3C)n2ccccc12 (stereo not drawn) | 1 µg/kg |
| Cc1nccn1CC1CCc2c(c3ccccc3n2C)C1=O (stereo not drawn) | 3.6 µg/kg |
| CN1C2CCC1CC(OC(=O)c1[nH]nc3ccccc13)C2 (stereo not drawn) | 5.3 µg/kg |
| CN1C2CCC1CC(NC(=O)c1ccc3ccccn13)C2 (stereo not drawn) | > 10 µg/kg |
| Cc1cc(C(=O)NC2CC3CCC(C2)N3C)n2ccccc12 (stereo not drawn) | 1.6 µg/kg |
| CCc1nc(C(=O)NC2CC3CCC(C2)N3C)c2ccccn12 (stereo not drawn) | 1 µg/kg |
| CN1C2CCC1CC(NC(=O)c1n[nH]c3ccccc13)C2 (stereo not drawn) | 1.2 µg/kg |

Further lines, results first:

| ID50 | Structure (SMILES) |
| --- | --- |
| 0.6 µg/kg | CCn1nc(C(=O)NC2CC3CCCC(C2)N3C)c2ccccc21 (stereo not drawn) |
| > 100 µg/kg | CN1C2CCCC1CC(NC(=O)c1c3ccccc3nn1C)C2 (stereo not drawn) |
| 6.8 µg/kg | CN1C2CCCC1CC(NC(=O)c1cn(C)c3ccccc13)C2 (stereo not drawn) |
| 1.1 µg/kg | CN1C2CCCC1CC(NC(=O)c1[nH]nc3ccccc13)C2 (stereo not drawn) |
| 2 µg/kg | CN1C2CCCC1CC(NC(=O)c1nn(C)c3ccccc13)C2 (stereo not drawn) |
| 1 µg/kg | CN1C2CCCC1CC(NC(=O)c1[nH]nc3ccc(F)cc13)C2 (stereo not drawn) |
| 1.4 µg/kg | CN1[C@@H]2CC[C@H]1C[C@@H](OC(=O)c1c[nH]c3ccccc13)C2 |
| 12.4 µg/kg | CN1C2CCCC1CC(NC(=O)c1[nH]nc3ccc(Cl)cc13)C2 (stereo not drawn) |
| 4.7 µg/kg | CN1C2CCC1CC(NC(=O)c1cc(-c3ccccc3)c3ccccn13)C2 (stereo not drawn) |

Source: ChEMBL document CHEMBL1124837, “5-Hydroxytryptamine (5-HT3) receptor antagonists. 1. Indazole and indolizine-3-carboxylic acid derivatives” (J Med Chem, 1990)
